*1 amine or outer side, *2 acyl side, *3 side chain or, on linkers, in order; H or OH if unused. Where a SMILES comes first, the peptide text is derived from it. [ ]: non-standard residue; d: D form. Phe(4-NH(5-NH2triazol-3-yl)) = Nc1nc(Nc2ccc(C[C@H](N)C(=O)O)cc2)n[nH]1; X1 = Nc1nc(Nc2ccc(C[C@@H](N[*:1])C(=O)[*:2])cc2)n[nH]1; dPhe(4-Cl) = N[C@H](Cc1ccc(Cl)cc1)C(=O)O; d2Nal = N[C@H](Cc1ccc2ccccc2c1)C(=O)O; Lys(iPr) = CC(C)NCCCC[C@H](N)C(=O)O; d3Pal = N[C@H](Cc1cccnc1)C(=O)O
Target: T1, Gonadotropin-releasing hormone receptor (Homo sapiens, UniProt P30968)
T1 sequence (P30968 whole entry): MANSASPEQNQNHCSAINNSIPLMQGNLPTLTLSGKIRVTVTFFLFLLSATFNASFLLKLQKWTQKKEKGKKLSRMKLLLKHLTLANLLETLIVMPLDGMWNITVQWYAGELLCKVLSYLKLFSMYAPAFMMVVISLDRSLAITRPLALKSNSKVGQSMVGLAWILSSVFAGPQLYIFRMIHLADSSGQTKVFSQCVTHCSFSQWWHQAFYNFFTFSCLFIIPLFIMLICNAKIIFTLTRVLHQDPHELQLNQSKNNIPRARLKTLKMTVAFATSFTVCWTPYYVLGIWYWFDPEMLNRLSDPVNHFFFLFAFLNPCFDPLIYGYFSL
Test: Competitive antagonism of GnRH-induced response in the reporter gene assay
How it was run: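 Same HEK293 human GnRH receptor luciferase reporter cells. Seven-point GnRH curve (10 µM to 10 pM final) run in duplicate without or with four to five increasing compound concentrations (10 min preincubation, 37 °C), then 5 h and luminescence. GnRH EC50 at each level by four-parameter logistic fit, giving pA2; mean of two determinations in duplicate.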

Row | Kd | SMILES
1 | 1.58 nM | CC(=O)N[C@H](Cc1ccc2ccccc2c1)C(=O)N[C@H](Cc1ccc(Cl)cc1)C(=O)N[C@H](Cc1cccnc1)C(=O)N[C@@H](CO)C(=O)N[C@@H](Cc1ccc(Nc2n[nH]c(N)n2)cc1)C(=O)N[C@H](Cc1ccc(Nc2n[nH]c(N)n2)cc1)C(=O)N[C@@H](CC(C)C)C(=O)N[C@@H](CCCCNC(C)C)C(=O)N1CCC[C@H]1C(=O)N[C@H](C)C(N)=O [Ac-D-Nal-[D-(pCl)Phe]-D-Pal-Ser-[Aph(Atz)]-D-[Aph(Atz)]-Leu-ILys-Pro-DAla-NH2] (Ac-[d2Nal][dPhe(4-Cl)][d3Pal]S[Phe(4-NH(5-NH2triazol-3-yl))][X1]L[Lys(iPr)]P[dA]-NH2)
2 | 0.631 nM | CC(=O)Nc1ccc(C[C@@H](NC(=O)[C@H](Cc2ccc(NC(=O)C3CNC(=O)N3)cc2)NC(=O)[C@H](CO)NC(=O)[C@@H](Cc2cccnc2)NC(=O)[C@@H](Cc2ccc(Cl)cc2)NC(=O)[C@@H](Cc2ccc3ccccc3c2)NC(C)=O)C(=O)N[C@@H](CC(C)C)C(=O)N[C@@H](CCCCNC(C)C)C(=O)N2CCC[C@H]2C(=O)N[C@H](C)C(N)=O)cc1 (stereo partly drawn) [Ac-D-Nal-[D-(pCl)Phe]-D-Pal-Ser-[Aph(Imz)]-D-[Aph(Ac)]-Leu-ILys-Pro-DAla-NH2]
